Data: ChEMBL document CHEMBL5678805, “Intermittent administration of MEK inhibitor GDC-0973 plus PI3K inhibitor GDC-0941 triggers robust apoptosis and tumor growth inhibition” (Cancer Res, 2012)
pIC50: −log10 of the molar value. Calls of active or inactive are those of the source. No cut-off for these calls is given here.

How the values were obtained:
MOLM-13 = test: Antitumor activity against human MOLM-13 cells harboring FLT3 Y599_D600insFDFREYE and c-Cbl E366_Q409del mutant xenografted in mouse assessed as tumor growth inhibition at 5 mg/kg, po; assay type: functional; details: MOLM-13, read-out: TGI
Summary of the method: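 Human tumor xenografts in mice were dosed orally at the indicated mg/kg. Tumor volume was measured with calipers as (L×W×W)/2. %TGI = 100 × [1 − (AUC treatment/d)/(AUC vehicle/d)], using the area under the fitted tumor-growth curve per day for each dose group relative to vehicle.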

[1] = molecular target: Serine/threonine-protein kinase Chk2 (Homo sapiens, UniProt O96017); test: Inhibition of CHK2 (unknown origin)
Serine/threonine-protein kinase Chk2, sequence (O96017 whole entry): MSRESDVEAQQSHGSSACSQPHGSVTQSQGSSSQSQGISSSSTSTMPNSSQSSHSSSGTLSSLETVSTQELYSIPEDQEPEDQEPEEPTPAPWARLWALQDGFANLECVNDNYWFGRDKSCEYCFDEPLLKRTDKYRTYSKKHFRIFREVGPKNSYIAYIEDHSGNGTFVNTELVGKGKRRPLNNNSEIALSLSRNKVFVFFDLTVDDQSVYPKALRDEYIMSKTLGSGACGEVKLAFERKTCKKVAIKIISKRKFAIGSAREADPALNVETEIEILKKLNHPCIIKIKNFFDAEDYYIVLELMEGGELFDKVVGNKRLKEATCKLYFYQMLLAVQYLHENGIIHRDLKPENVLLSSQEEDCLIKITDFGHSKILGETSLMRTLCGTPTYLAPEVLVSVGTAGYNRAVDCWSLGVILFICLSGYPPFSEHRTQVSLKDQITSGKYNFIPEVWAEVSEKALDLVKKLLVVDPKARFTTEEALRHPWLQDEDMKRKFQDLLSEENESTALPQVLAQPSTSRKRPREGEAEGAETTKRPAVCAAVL

[2] = Antitumor activity against human A375.X1 cells harboring BRAF V600E/CDKN2A E61 mutant xenografted in mouse assessed as tumor growth inhibition at 5 mg/kg, po; assay type: functional; details: A375.X1, read-out: TGI
Summary of the method: (§1)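 Single-agent dose ranging in human tumor xenograft mice at 2.5, 5 or 10 mg/kg oral. Tumor volume was measured by caliper as (L×W×W)/2. %TGI = 100×[1 − AUC(treatment/d)/AUC(vehicle/d)] from the fitted growth curve per dose group, relative to vehicle.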

DU-145 = test: Antitumor activity against human DU-145 cells harboring KRAS G12V/LKB1 K178/TP53 P223L/V274F/CDKN2A/MLH1/SMARCA4/ NF1 P2472H/RB1K715 mutant xenografted in mouse assessed as tumor growth inhibition at 10 mg/kg, po; assay type: functional; details: read-out: TGI; summary of the method: as §1
[3] = Antitumor activity against human LS174T-HM7 cells xenografted in mouse assessed as tumor growth inhibition at 10 mg/kg, po; assay type: functional; details: read-out: TGI; summary of the method: as §1
HCT-116 = test: Antitumor activity against human HCT-116 cells harboring KRAS G13D/PIK3CA […]/CTNNB1 S45del/CDKN2A G23fs mutant xenografted in mouse assessed as tumor growth inhibition at 5 mg/kg, po; assay type: functional; details: read-out: TGI; summary of the method: as §1
[4] = molecular target: ALK tyrosine kinase receptor (Homo sapiens, UniProt Q9UM73); test: Inhibition of ALK (unknown origin)
ALK tyrosine kinase receptor, sequence (Q9UM73 whole entry): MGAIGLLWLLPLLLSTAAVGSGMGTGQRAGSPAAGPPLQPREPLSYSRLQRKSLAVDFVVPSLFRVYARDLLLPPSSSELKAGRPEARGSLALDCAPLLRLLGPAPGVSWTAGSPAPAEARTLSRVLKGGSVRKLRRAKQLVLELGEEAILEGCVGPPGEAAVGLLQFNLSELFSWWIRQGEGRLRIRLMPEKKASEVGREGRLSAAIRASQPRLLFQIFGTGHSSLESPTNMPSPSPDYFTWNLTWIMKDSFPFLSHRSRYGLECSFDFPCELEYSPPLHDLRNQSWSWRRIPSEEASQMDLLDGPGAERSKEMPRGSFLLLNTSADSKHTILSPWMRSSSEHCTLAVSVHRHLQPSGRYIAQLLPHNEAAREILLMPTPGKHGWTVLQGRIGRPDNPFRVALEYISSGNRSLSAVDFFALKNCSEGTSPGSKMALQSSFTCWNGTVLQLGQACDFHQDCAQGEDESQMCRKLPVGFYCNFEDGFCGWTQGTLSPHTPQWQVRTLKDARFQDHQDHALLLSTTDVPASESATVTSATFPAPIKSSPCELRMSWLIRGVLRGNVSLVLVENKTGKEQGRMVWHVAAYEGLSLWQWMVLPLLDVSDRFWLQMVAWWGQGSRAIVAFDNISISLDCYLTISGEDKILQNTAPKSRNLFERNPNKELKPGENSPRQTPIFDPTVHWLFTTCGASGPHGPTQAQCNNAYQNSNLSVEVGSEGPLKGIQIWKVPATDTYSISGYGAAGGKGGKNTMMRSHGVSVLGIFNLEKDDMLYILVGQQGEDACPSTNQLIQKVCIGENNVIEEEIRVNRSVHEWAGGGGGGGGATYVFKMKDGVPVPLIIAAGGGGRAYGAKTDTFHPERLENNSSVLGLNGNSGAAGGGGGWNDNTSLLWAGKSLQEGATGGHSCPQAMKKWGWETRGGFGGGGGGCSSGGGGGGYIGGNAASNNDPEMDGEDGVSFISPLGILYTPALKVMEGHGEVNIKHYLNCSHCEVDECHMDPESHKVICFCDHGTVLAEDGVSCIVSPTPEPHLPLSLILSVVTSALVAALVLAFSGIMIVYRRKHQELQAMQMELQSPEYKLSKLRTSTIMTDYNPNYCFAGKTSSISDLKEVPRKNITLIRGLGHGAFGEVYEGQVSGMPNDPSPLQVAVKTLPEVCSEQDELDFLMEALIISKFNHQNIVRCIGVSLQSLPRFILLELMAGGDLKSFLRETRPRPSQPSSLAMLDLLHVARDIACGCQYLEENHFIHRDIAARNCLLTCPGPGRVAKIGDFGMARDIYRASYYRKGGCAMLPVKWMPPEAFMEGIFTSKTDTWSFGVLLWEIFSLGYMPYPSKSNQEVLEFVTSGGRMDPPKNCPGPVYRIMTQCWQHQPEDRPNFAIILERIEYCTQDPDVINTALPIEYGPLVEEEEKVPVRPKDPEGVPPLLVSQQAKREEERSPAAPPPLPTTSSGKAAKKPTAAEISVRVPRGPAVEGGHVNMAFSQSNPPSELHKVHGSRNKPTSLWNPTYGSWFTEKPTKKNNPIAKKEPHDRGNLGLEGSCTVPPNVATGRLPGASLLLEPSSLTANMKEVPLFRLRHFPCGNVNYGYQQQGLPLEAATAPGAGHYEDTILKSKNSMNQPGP

A2058 [5] = test: Antitumor activity against human A2058 cells xenografted in mouse assessed as tumor growth inhibition at 6 mg/kg, po administered once a day for 21 days in presence of 4-(2-(1H-indazol-4-yl)-6-((4-(methylsulfonyl)piperazin-1-yl)methyl)thieno[3,2-d]pyrimidin-4-yl)morpholine; assay type: functional; details: A2058, 504 h, time 21 day, read-out: TGI
Summary of the method: (§2)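 Human tumor xenografts in mice. Drugs given orally, as single agents or combined with the PI3K inhibitor. Schedules were daily (QD) or every third day (Q3D) over 21 days. Tumor volume was measured by caliper as (L×W×W)/2. %TGI = 100×[1 − AUC(treatment/d)/AUC(vehicle/d)] from fitted growth curves, with group means. Tumor lysates were immunoblotted for pS6.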

A2058 [6] = test: (§3) Antitumor activity against human A2058 cells harboring BRAF V600E/PTEN deletion mutant xenografted in mouse assessed as decrease in cyclin D1 level at 15 mg/kg, po administered every third day for 21 days and measured after 8 hrs post dose in presence of 4-(2-(1H-indazol-4-yl)-6-((4-(methylsulfonyl)piperazin-1-yl)methyl)thieno[3,2-d]pyrimidin-4-yl)morpholine by Western blot analysis; assay type: functional, organism-based; details: time 512.0 hrs
[7] = molecular target: Tyrosine-protein kinase HCK (Homo sapiens, UniProt P08631); test: Inhibition of Hck (unknown origin)
Tyrosine-protein kinase HCK, sequence (P08631 whole entry): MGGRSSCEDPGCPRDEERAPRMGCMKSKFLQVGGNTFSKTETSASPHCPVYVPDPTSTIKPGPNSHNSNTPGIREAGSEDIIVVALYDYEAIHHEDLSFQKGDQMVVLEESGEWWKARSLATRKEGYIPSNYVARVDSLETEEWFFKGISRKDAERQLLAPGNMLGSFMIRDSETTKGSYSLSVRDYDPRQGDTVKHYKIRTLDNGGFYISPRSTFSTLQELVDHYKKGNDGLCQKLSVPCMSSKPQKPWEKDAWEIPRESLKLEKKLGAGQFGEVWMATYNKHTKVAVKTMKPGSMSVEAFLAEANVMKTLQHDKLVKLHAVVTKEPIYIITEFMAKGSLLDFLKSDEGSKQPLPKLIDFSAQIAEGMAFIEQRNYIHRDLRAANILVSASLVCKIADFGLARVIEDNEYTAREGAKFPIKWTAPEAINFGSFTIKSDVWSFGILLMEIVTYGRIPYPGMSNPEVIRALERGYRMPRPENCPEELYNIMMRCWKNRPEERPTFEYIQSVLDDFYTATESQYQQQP

888-mel = test: Inhibition of PI3K/MEK signaling pathway in human 888-mel cells assessed as decrease in ERK phosphorylation by incubated for 24 hrs by Western blot analysis; assay type: cell-based
[8] = Antitumor activity against human A375.X1 cells xenografted in mouse assessed as tumor growth inhibition at 3 mg/kg, po administered once a day for 21 days; assay type: functional; details: A375.X1, 504 h, read-out: TGI, time 21 day; summary of the method: as §2
537-mel = test: Antitumor activity against human 537-mel cells harboring PTEN null mutation xenografted in mouse assessed as tumor growth inhibition at 10 mg/kg, po; assay type: functional; details: read-out: TGI
Summary of the method: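 Mice carrying human tumor xenografts dosed orally once daily for 21 consecutive days. Tumor volume measured by calipers as (L×W×W)/2. %TGI = 100×[1 − AUC(treatment/day)/AUC(vehicle/day)], using the area under the fitted growth curve relative to vehicle.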

[9] = molecular target: Dual specificity mitogen-activated protein kinase kinase 7 (Homo sapiens, UniProt O14733); test: Inhibition of MKK7beta (unknown origin)
Dual specificity mitogen-activated protein kinase kinase 7, sequence (O14733 whole entry): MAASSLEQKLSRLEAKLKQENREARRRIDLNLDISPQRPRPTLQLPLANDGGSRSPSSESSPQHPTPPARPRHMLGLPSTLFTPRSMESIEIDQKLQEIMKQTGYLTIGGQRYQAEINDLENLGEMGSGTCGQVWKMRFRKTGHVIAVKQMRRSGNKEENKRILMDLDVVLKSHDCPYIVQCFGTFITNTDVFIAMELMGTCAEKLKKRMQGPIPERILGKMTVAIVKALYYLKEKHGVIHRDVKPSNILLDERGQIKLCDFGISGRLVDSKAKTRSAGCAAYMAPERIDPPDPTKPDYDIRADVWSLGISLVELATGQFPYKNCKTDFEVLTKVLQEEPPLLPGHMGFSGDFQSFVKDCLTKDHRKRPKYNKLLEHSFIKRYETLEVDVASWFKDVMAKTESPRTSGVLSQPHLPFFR

Casein kinase 2 = Casein kinase 2 (Homo sapiens, UniProt P67870+P68400+P19784+Q8NEV1); test: Inhibition of CK2 (unknown origin); assay type: protein assay
C32 = test: Antiproliferative activity against human C32 cells assessed reduction in cell viability incubated for 4 days in presence of 4-(2-(1H-indazol-4-yl)-6-((4-(methylsulfonyl)piperazin-1-yl)methyl)thieno[3,2-d]pyrimidin-4-yl)morpholine by celltiter-glo assay; assay type: functional; details: time 4 day
Summary of the method: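 4-day CellTiter-Glo viability read-out on melanoma lines, cells exposed to increasing concentrations of each inhibitor alone and in combination.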

NCI-H2122 = test: Antitumor activity against human NCI-H2122 cells xenografted in mouse assessed as reduction in ERK phosphorylation at 1 to 10 mg/kg, po administered for 3 days and measured at 24 hrs by Western blot analysis; assay type: functional; set-up: scale not given: the % may be the effect or the level left; details: time 96 hrs
Summary of the method: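 NCI-H2122 xenograft mice received 3 daily oral doses of 1, 3, 5 or 10 mg/kg. Tumors were collected 2, 8 and 24 h after the last dose, pulverized on dry ice and lysed. Lysates were run on 4–12% SDS-PAGE and transferred to nitrocellulose. p-ERK1/2 and t-ERK1/2 bands were quantified on an Odyssey imager and expressed relative to vehicle-treated mice (0 h).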

[10] = Antitumor activity against human A375.X1 cells harboring BRAF V600E/CDKN2A E61 mutant xenografted in mouse assessed as tumor growth inhibition at 2.5 mg/kg, po; assay type: functional; details: A375.X1, read-out: TGI; summary of the method: as §1
A2058 [11] = test: as §3, with “as increase” for “as decrease”, “in Bim” for “in cyclin D1”, “after 72” for “after 8”; assay type: functional, organism-based; details: time 576.0 hrs
[12] = molecular target: Death-associated protein kinase 1 (Homo sapiens, UniProt P53355); test: Inhibition of DAPK1 (unknown origin)
[13] = molecular target: Mitogen-activated protein kinase kinase kinase 5 (Homo sapiens, UniProt Q99683); test: Inhibition of ASK1 (unknown origin)
Mitogen-activated protein kinase kinase kinase 5, sequence (Q99683 whole entry): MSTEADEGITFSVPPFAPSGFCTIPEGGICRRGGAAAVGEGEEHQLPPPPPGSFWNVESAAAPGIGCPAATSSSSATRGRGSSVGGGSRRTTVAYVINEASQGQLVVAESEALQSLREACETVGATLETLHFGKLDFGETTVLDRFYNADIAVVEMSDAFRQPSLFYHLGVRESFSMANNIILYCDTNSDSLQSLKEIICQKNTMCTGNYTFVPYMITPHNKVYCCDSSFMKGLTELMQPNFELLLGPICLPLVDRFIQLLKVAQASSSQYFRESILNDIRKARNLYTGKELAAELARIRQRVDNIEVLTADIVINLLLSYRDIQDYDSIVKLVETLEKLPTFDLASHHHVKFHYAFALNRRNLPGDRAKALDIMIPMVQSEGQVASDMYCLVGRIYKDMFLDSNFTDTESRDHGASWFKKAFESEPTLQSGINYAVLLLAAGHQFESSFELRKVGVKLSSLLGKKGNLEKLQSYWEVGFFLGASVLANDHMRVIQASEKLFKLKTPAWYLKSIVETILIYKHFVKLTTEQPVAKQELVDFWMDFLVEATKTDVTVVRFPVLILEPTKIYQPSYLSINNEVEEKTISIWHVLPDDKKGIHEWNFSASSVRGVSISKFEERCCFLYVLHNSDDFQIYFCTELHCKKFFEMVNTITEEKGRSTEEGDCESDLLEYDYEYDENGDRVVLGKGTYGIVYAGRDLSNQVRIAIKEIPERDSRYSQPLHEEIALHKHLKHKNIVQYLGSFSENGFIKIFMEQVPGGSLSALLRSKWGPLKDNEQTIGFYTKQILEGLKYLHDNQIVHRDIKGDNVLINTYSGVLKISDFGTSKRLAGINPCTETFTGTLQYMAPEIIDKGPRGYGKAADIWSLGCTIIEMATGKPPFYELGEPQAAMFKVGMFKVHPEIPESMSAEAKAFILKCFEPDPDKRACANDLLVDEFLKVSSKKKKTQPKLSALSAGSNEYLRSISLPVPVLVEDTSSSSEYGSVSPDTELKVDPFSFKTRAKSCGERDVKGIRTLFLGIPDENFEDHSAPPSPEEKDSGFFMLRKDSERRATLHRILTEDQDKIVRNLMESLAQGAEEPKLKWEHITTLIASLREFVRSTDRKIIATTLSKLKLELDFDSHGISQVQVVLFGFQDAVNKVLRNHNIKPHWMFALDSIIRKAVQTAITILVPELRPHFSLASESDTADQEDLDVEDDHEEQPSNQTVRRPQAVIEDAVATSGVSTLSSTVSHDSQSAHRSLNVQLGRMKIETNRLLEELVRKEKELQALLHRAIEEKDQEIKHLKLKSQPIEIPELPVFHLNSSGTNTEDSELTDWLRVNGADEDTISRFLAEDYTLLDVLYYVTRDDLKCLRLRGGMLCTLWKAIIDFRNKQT

[14] = molecular target: Serine/threonine-protein kinase pim-3 (Homo sapiens, UniProt Q86V86); test: Inhibition of PIM3 (unknown origin)
A2058 [15] = test: as §3, with “as suppression of S6 phosphorylation” for “as decrease in cyclin D1 level”, “after 72” for “after 8”; assay type: functional, organism-based; details: time 576.0 hrs; summary of the method: as §2
[16] = Antitumor activity against human A2058-X1 cells harboring BRAF V600E/PTEN L112Q/V175/TP53 V274F mutant xenografted in mouse assessed as tumor growth inhibition at 2.5 mg/kg, po; assay type: functional; details: A2058-X1, read-out: TGI; summary of the method: as §1
A2058 [17] = test: Antitumor activity against human A2058 cells xenografted in mouse assessed as effect on S6 phosphorylation at 5 mg/kg, po administered daily for 4 days and measured after 8 hrs; assay type: functional, organism-based; details: time 104.0 hrs

pIC50 [1]: < 5.00
pIC50 [4]: < 5.00
pIC50 [7]: < 5.00
pIC50 [9]: < 5.00
IC50 (Casein kinase 2): > 10 µM
pIC50 [13]: < 5.00
pIC50 [14]: < 5.00
SMILES: O=C(c1ccc(F)c(F)c1Nc1ccc(I)cc1F)N1CC(O)([C@@H]2CCCCN2)C1 [COBIMETINIB]
inhibition in vivo at 5 mg/kg (MOLM-13): -6%
inhibition in vivo at 5 mg/kg [2]: 106%
inhibition in vivo at 10 mg/kg (DU-145): 77%
inhibition in vivo at 10 mg/kg [3]: 37%
inhibition in vivo at 5 mg/kg (HCT-116): 68.7%
inhibition in vivo at 6 mg/kg (A2058 [5]): 73%
Activity (A2058 [6]): Active
inhibition (888-mel): Active
inhibition in vivo at 3 mg/kg [8]: 87%
inhibition in vivo at 10 mg/kg (537-mel): 96%
Activity (C32): 60%
Activity (NCI-H2122): 73%
inhibition in vivo at 2.5 mg/kg [10]: 97.5%
Activity (A2058 [11]): Active
pIC50 [12]: < 5.00
Activity (A2058 [15]): Active
inhibition in vivo at 2.5 mg/kg [16]: 36%
Activity (A2058 [17]): Active
